# Screening results as filed in PubChem.
# Compounds with a hit are over-represented: about 2.1% of the library has one in this group of screens.
# SR-BI DiI-HDL act: enhances SR-BI lipid uptake from DiI-HDL; CHO ldlA[mSR-BI] cells, DiI-HDL uptake fluorescence, 3 h; 100 = double the neutral-control signal; activation, % at 12.5 µM; 0.096% of 320,000 active; AID 504775;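 active = mean replicate activation of at least 60% and every replicate at or above 60%; inconclusive = mean or all-replicate condition met, but not both; inactive = mean below 60% and not all replicates reaching 60%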;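 note: 0% = median plate neutral-control signal and 100% = twice that signal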
#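 Test system: SR-BI-overexpressing, LDLR-lacking CHO cells; Also added: labelled HDL, 10 µg/mL; Measured by: bottom-read cell fluorescence after medium removal, ex 550/em 595 nm; Timing: 3 h uptake period with compound, 37 °C; Buffer or medium: F12, 0.5% BSA, 25 mM HEPES; Doses: single compound concentration, delivered by pin transfer.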
# SR-BI HDL uptake: blocks mouse SR-BI lipid uptake from DiI-HDL; Q61009; ldlA[mSR-BI] CHO cells, DiI-HDL uptake fluorescence, 3 h; inhibition, % at 12.5 µM; 0.96% of 320,000 active; AID 488896;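 active = mean replicate inhibition of at least 70% and a set share of replicates each scoring 70 or more; inconclusive = meets just one of the two criteria; inactive = fails both criteria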;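 note: 0% = median of neutral control wells and 100% = median of positive control wells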
# PKA-R2B activ: activators of human PKA-R2B complex. P22694+P31323. PKA-R2B holoenzyme dissociation, Cy5-IP20 fluorescence polarization; R2B truncated from residue 108, S112A mutant; 0% DMSO only, 100% 113 µM cGMP. activation, % at 11.4 µM. 0.079% of 340,000 active. AID 504700;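 active = activation above a cutoff set at the mean over all compounds plus 3 SD, cut at about 18% in these data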;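 note: higher means more holoenzyme dissociation and a rise in polarization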
# Target sequence (P31323 whole entry, looked up, other chains not shown, the tested form may be a part): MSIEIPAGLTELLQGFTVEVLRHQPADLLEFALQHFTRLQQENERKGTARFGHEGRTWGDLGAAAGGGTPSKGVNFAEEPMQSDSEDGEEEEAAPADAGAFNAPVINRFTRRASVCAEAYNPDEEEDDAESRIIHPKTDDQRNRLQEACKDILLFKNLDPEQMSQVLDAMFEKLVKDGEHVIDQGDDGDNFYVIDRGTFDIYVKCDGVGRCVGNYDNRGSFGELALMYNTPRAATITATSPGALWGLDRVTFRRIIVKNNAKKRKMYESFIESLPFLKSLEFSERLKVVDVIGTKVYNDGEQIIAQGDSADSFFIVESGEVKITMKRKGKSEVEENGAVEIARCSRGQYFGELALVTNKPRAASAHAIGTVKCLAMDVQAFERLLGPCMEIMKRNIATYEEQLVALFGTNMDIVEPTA
# PKA-R1A act: activates the PKA-R1A holoenzyme complex. PKA-R1A dissociation, Cy5-IP20 fluorescence polarization; scaled: DMSO 0%, 113 µM cGMP 100%. 0.083% of 340,000 active. P00514+P68181. AID 504707. activation, % at 11.4 µM;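 active = percent activation above the mean of all tested compounds plus 3 SD, cut at about 19% in these data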;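 note: higher means more PKAc released from R1A so a rise in polarization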
# dFosB activator: activators of mouse delta FosB homodimer. purified delta FosB, TAMRA-CDK5 oligo fluorescence polarization; percent of positive-control signal above neutral wells. 0.99% of 340,000 active. activation, % at 25 µM. P13346. AID 493131;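 active = mean activation above about 17%, with every replicate also reaching it, limit read from the data, passing the limit was not always enough; inconclusive = only one of the two conditions met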
# CDK5 p35 inh: blocks human CDK5/p35 kinase activity; Q00535+Q15078; Recombinant CDK5/p35, ADP-Glo luminescence, 60 min; inhibition, % at 10 µM; 0.01% of 330,000 active;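 active = highest replicate inhibition of at least 50% and at least 75% of replicates reaching 50%; inconclusive = only one of the two criteria met; inactive = both criteria failed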;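 note: plate controls were DMSO neutral control for no effect and GW8510 at 10 µM for full effect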
# The depositor's hits bear a star; i = inactive; u = inconclusive; x = not tested or not shown; ! = a repeat was not active.
SMILES,SR-BI DiI-HDL act,SR-BI HDL uptake,PKA-R2B activ,PKA-R1A act,dFosB activator,CDK5 p35 inh
CCOC(=O)c1ccc(NC(=O)c2ccc(C)c(S(=O)(=O)N3CCOCC3)c2)cc1,-87,87*,8,0,-8,1
O=C(N/N=C/c1ccc([N+](=O)[O-])cc1)c1ccc(COc2ccccc2-c2ccccc2)cc1,-99,99*,-9,2,0,2
Nc1nc(SCC(=O)c2ccc(Br)s2)n[nH]1,641*,i,x,x,-7,1
O=C(COc1ccccc1)Nc1ccccc1N1CCN(c2ccccc2)CC1,-64,64,7,2,-6,-3
Cc1cc(C)nc(N/N=C/c2cc3c(cc2[N+](=O)[O-])OCO3)n1,-37,37,5,-12,7,-3
COc1ccc(Cl)cc1NC(=O)Nc1cccc([N+](=O)[O-])c1C,-78,78*,-5,1,0,-3
CCCOc1cccc(-c2cc(C(=O)NN)c3ccccc3n2)c1,-84,84*,-3,-10,-9,0
CCCCCCC(=O)Nc1nc(C)c(-c2csc(Nc3ccccc3OC)n2)s1,-80,80*,-6,-10,-13,2
CC(C)CN(C(=O)CN1C(=O)NC(c2ccccc2)(c2ccccc2)C1=O)C1CCS(=O)(=O)C1 (stereo not drawn),8,-8,0,-6,-10,-1
NS(=O)(=O)c1ccc(NC(=O)c2ccc(Cl)c(S(=O)(=O)NCc3ccco3)c2)cc1,-37,37,-5,-4,-10,1
CCCCCC(=O)Nc1nc(C)c(-c2csc(Nc3ccccc3OCC)n2)s1,-64,64,-6,-5,-5,0
CCC(C)C(=O)Nc1nc(C)c(-c2csc(Nc3cc(Cl)ccc3OC)n2)s1 (stereo not drawn),-72,72*,1,-14,-11,2
COc1ccc(-c2cc(C(F)(F)F)n3nc(C(=O)Nc4c(C)n(C)n(-c5ccccc5)c4=O)cc3n2)cc1,-80,80*,-2,-7,-6,1
COc1ccc(-c2c(C)nn3c(N4CCN(Cc5ccccc5)CC4)cc(C)nc23)cc1OC,-76,77*,4,-2,-3,0
COc1cc(/C=C/C(=O)OCC(=O)c2c(N)n(C)c(=O)n(C)c2=O)ccc1OCC#N,-71,71*,5,-4,-10,0
C[C@H](CO)N1C[C@H](C)[C@@H](CN(C)C(=O)Nc2ccc(C(F)(F)F)cc2)Oc2c(NC(=O)CCC(F)(F)F)cccc2C1=O,-76,76*,1,1,-12,-1
COCCCNC(=S)Nc1cc2oc3ccccc3c2cc1OC,-88,88*,-2,-9,-10,1
Cc1onc(-c2ccccc2)c1C(=O)NC(=S)NNC(=O)c1ccc(O)cc1,21,-21,2,4,-4,2
COc1ccc(CCNC(=O)c2ccncc2)cc1OC,9,-9,-1,-2,-3,-2
COc1cc2c(cc1OC)C(C)=NCC2,29,-29,-2,-6,9,2
Cc1ccc(NS(=O)(=O)c2cc([N+](=O)[O-])ccc2NNC(=S)Nc2cccc(Cl)c2)c(C)c1,-95,95*,3,-3,-5,2
O=C(NCc1ccc(F)cc1)C1CCN(S(=O)(=O)c2ccc(N3CCCC3=O)cc2)CC1,x,x,-6,4,x,x
CCOc1ccc(C(=O)NCC(=O)Nc2ccc3c(c2)OCO3)cc1OCC,-7,7,1,0,0,1
O=C(NCc1ccccc1Cl)C1CCN(S(=O)(=O)c2ccc(N3CCCC3=O)cc2)CC1,x,114*,-7,-5,-6,1
CC(=O)c1cccc(NC(=O)C(C)OC(=O)c2cccc(-n3cnnn3)c2)c1 (stereo not drawn),-28,28,-8,-15,-3,-1
SMILES,SR-BI DiI-HDL act,SR-BI HDL uptake,PKA-R2B activ,PKA-R1A act,dFosB activator,CDK5 p35 inh
COc1ccc(OC)c(NC(=O)c2sc3nc(Cc4ccccc4)cc(C(F)(F)F)c3c2N)c1,-71,71*,3,1,8,-1
O=C(CSc1nnc(C2CC2)n1CC1CCCO1)Nc1ccc(Cl)cc1 (stereo not drawn),16,-16,-9,4,-6,-3
Cc1sc(NC(=O)c2sc3nc4c(C)cccc4cc3c2N)c(C#N)c1C,-90,90*,-5,0,-13,0
COc1cccc(C(C(=O)NC2CCCC2)N(C(=O)c2ccco2)c2ccc(C(C)=O)cc2)c1OC (stereo not drawn),234*,-234,-5,8,-16,0
COc1ccccc1/C=N/NC(=O)c1ccc(N(C)S(=O)(=O)c2ccccc2)cc1,-84,84*,8,-9,1,1
CCOC(=O)c1oc2ccccc2c1NC(=O)c1cccc(OC)c1OC,-77,77*,-11,-11,-15,2
N=c1n(CC(=O)c2ccc(Br)s2)c2ccccc2n1Cc1ccccc1,2,-2,-6,-2,25*,0
CCOc1cc2[nH]c(=S)n(C3CCN(Cc4ccccc4)CC3)c(=O)c2cc1OCC,-75,75*,7,-9,-6,-1
Cn1c(O)c(/C=N/NC(=O)c2cc3ccccc3cc2O)c2ccccc21,x,x,11,4,3,1
CCCCCCCCCCOC(=O)Cn1c(COc2ccc(OC)cc2)[n+](C)c2ccccc21,6,-6,1,-7,40*!,2
C=CCn1c(SCC(=O)Nc2ccc(C(=O)O)cc2)nc2sc(C)c(C)c2c1=O,6,-6,-16,-4,5,0
CN(Cc1ccc(C(C)(C)C)cc1)C(=O)c1ccc2c(c1)OCO2,31,-31,-10,1,-11,-1
O=C1CCc2cc(S(=O)(=O)Nc3ccc(F)cc3)cc3c2N1CC3,-1,1,1,-2,-6,1
CCN1/C(=C2\SC(=S)N(Cc3ccccc3)C2=O)Sc2ccccc21,-13,13,-9,-8,-8,-2
COc1ccc(CNC(=O)COC(=O)c2cc(S(=O)(=O)N3CCOCC3)ccc2O)cc1OC,9,-9,3,3,-17,0
COc1ccc(N2CCN(CCCNC(=O)C3CCC(CNc4nc(=S)[nH]c5ccccc45)CC3)CC2)cc1 (stereo not drawn),-46,46,-1,-13,-1,-1
O=C(Nc1ccccc1N1CCOCC1)c1cc2c(s1)CCCCC2,-57,57,-13,-8,-2,7
COc1cccc(-c2nc(CS(=O)(=O)CC(=O)NCCN3CCOCC3)c(C)o2)c1,x,16,8,7,-9,-1
Cc1cccc(/C=C/C(=O)c2ccc(NC3=NCCCS3)cc2)c1,-9,9,4,-12,13,1
